Source: ChEMBL document CHEMBL4229530, “5-Adamantan thiadiazole-based thiazolidinones as antimicrobial agents. Design, synthesis, molecular docking and evaluation” (2018)
In brackets after ≈: the same amount, converted by molar mass.

Key:
[1] = system: Trichoderma viride; experiment: Antifungal activity against Trichoderma viride IAM 5061 after 72 hrs by serial dilution assay; format: functional; conditions: IAM 5061, 72 h
How it was run: (§1)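 Modified microdilution: fungal spores washed off malt agar with sterile 0.85% saline plus 0.1% Tween 80, adjusted to about 1.0×10^5 per 100 µL well. Compounds in 5% DMSO (0.001-1.0 mg/ml) in malt broth; 72 h at 28°C on rotary shaker (160 rpm). MIC is lowest concentration without visible growth under binocular microscope. Bifonazole and ketoconazole controls (1-3500 µg/mL); three independent experiments in duplicate.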

[2] = system: Micrococcus flavus; experiment: Antibacterial activity against Micrococcus flavus ATCC 10240 after 24 hrs by INT dye based microdilution assay; format: functional; conditions: ATCC 10240, 24 h
How it was run: (§2)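 Broth microdilution in tryptic soy broth: overnight bacterial culture adjusted to 1×10^5 CFU/mL, 1.0×10^4 CFU per well; compounds dissolved in 5% DMSO, tested at 0.001-1.0 mg/ml; 24 h at 37°C. Streptomycin and ampicillin as positive controls, 5% DMSO as negative control; duplicate, repeated three times.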

[3] = system: Pseudomonas aeruginosa; experiment: Antibacterial activity against drug-resistant Pseudomonas aeruginosa after 24 hrs by INT dye based microdilution assay; format: functional
How it was run: (§3)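 Broth microdilution in tryptic soy broth. Overnight culture adjusted to 1×10^5 CFU/mL, giving 1.0×10^4 CFU per well. Compounds dissolved in 5% DMSO and tested at 0.001-1.0 mg/ml. Plates incubated 24 h at 37°C. INT (0.2 mg/mL) then added, with 30 min at 37°C. Duplicate, repeated three times.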

[4] = system: Staphylococcus aureus; experiment: Antibacterial activity against Staphylococcus aureus ATCC 6538 after 24 hrs by INT dye based microdilution assay; format: functional; conditions: ATCC 6538, 24 h; how it was run: as §2
[5] = system: Aspergillus niger; experiment: Antifungal activity against Aspergillus niger ATCC 6275 after 72 hrs by serial dilution assay; format: functional; conditions: ATCC 6275, 72 h; how it was run: as §1
[6] = system: Escherichia coli; experiment: Antibacterial activity against drug-resistant Escherichia coli after 24 hrs by INT dye based microdilution assay; format: functional; how it was run: as §3
[7] = system: Salmonella typhimurium; experiment: Antibacterial activity against Salmonella typhimurium ATCC 13311 after 24 hrs by INT dye based microdilution assay; format: functional, Salmonella enterica subsp. enterica serovar Typhimurium; conditions: Salmonella enterica, ATCC 13311, 24 h; how it was run: as §2
[8] = system: Staphylococcus aureus; experiment: Antibacterial activity against methicillin-resistant Staphylococcus aureus after 24 hrs by INT dye based microdilution assay; format: functional; how it was run: as §3
[9] = system: Bacillus cereus; experiment: Antibacterial activity against Bacillus cereus after 24 hrs by INT dye based microdilution assay; format: functional; how it was run: as §2
[10] = system: Listeria monocytogenes; experiment: Potency index, ratio of ampicillin MIC to compound MIC for antibacterial activity against Listeria monocytogenes NCTC 7973; format: functional
[11] = system: Listeria monocytogenes; experiment: Antibacterial activity against Listeria monocytogenes NCTC 7973 after 24 hrs by INT dye based microdilution assay; format: functional; conditions: NCTC 7973, 24 h; how it was run: as §2
[12] = system: Enterobacter cloacae; experiment: Antibacterial activity against Enterobacter cloacae after 24 hrs by INT dye based microdilution assay; format: functional; how it was run: as §2
[13] = system: Pseudomonas aeruginosa; experiment: Antibacterial activity against Pseudomonas aeruginosa ATCC 27853 after 24 hrs by INT dye based microdilution assay; format: functional; conditions: ATCC 27853, 24 h; how it was run: as §2
[14] = system: Escherichia coli; experiment: Antibacterial activity against Escherichia coli ATCC 35210 after 24 hrs by INT dye based microdilution assay; format: functional; conditions: ATCC 35210, 24 h; how it was run: as §2
[15] = system: Listeria monocytogenes; experiment: Potency index, ratio of streptomycin MIC to compound MIC for antibacterial activity against Listeria monocytogenes NCTC 7973; format: functional
[16] = system: Penicillium verrucosum; experiment: Antifungal activity against Penicillium cyclopium var verucosum after 72 hrs by serial dilution assay; format: functional; how it was run: as §1
[17] = system: Talaromyces funiculosus; experiment: Antifungal activity against Penicillium funiculosum ATCC 36839 after 72 hrs by serial dilution assay; format: functional; conditions: ATCC 36839, 72 h; how it was run: as §1
[18] = system: Aspergillus versicolor; experiment: Antifungal activity against Aspergillus versicolor ATCC 11730 after 72 hrs by serial dilution assay; format: functional; conditions: ATCC 11730, 72 h; how it was run: as §1
[19] = system: Aspergillus ochraceus; experiment: Antifungal activity against Aspergillus ochraceus ATCC 12066 after 72 hrs by serial dilution assay; format: functional; conditions: ATCC 12066, 72 h; how it was run: as §1
[20] = system: Aspergillus fumigatus; experiment: Antifungal activity against Aspergillus fumigatus isolate 1022 after 72 hrs by serial dilution assay; format: functional; conditions: isolate 1022, 72 h; how it was run: as §1
[21] = system: Penicillium ochrochloron; experiment: Antifungal activity against Penicillium ochrochloron ATCC 9112 after 72 hrs by serial dilution assay; format: functional; conditions: ATCC 9112, 72 h; how it was run: as §1
[22] = system: Candida albicans; experiment: Antifungal activity against Candida albicans after 72 hrs by serial dilution assay; format: functional; how it was run: as §1

MIC [1]	MIC [2]	MIC [4]	MIC [5]	MIC [7]	MIC [9]	MIC [11]	MIC [12]	MIC [13]	MIC [14]	MIC [17]	MIC [18]	MIC [19]	MIC [20]	MIC [21]	MIC [22]	Structure (SMILES)	MIC [16]	further results
71 µM (≈ 31.1 µg/mL)	142 µM (≈ 62.3 µg/mL)	0.068 µM (≈ 0.0298 µg/mL)	142 µM (≈ 62.3 µg/mL)	34 µM (≈ 14.9 µg/mL)	34 µM (≈ 14.9 µg/mL)	284 µM (≈ 125 µg/mL)	34 µM (≈ 14.9 µg/mL)	34 µM (≈ 14.9 µg/mL)	0.091 µM (≈ 0.0399 µg/mL)	71 µM (≈ 31.1 µg/mL)	71 µM (≈ 31.1 µg/mL)	71 µM (≈ 31.1 µg/mL)	142 µM (≈ 62.3 µg/mL)	142 µM (≈ 62.3 µg/mL)	284 µM (≈ 125 µg/mL)	O=C1N/C(=N\c2nnc(C34CC5CC(CC(C5)C3)C4)s2)S/C1=C/c1ccc(O)cc1		
17 µM (≈ 7.97 µg/mL)	134 µM (≈ 62.8 µg/mL)	0.032 µM (≈ 0.015 µg/mL)	66 µM (≈ 30.9 µg/mL)	32 µM (≈ 15 µg/mL)	32 µM (≈ 15 µg/mL)	134 µM (≈ 62.8 µg/mL)	32 µM (≈ 15 µg/mL)	32 µM (≈ 15 µg/mL)	0.134 µM (≈ 0.0628 µg/mL)	66 µM (≈ 30.9 µg/mL)	33 µM (≈ 15.5 µg/mL)	17 µM (≈ 7.97 µg/mL)	133 µM (≈ 62.3 µg/mL)	66 µM (≈ 30.9 µg/mL)	133 µM (≈ 62.3 µg/mL)	COc1cc(/C=C2/S/C(=N/c3nnc(C45CC6CC(CC(C6)C4)C5)s3)NC2=O)ccc1O		
68 µM (≈ 31.1 µg/mL)	328 µM (≈ 150 µg/mL)	0.137 µM (≈ 0.0626 µg/mL)	137 µM (≈ 62.6 µg/mL)	33 µM (≈ 15.1 µg/mL)	137 µM (≈ 62.6 µg/mL)	274 µM (≈ 125 µg/mL)	137 µM (≈ 62.6 µg/mL)	33 µM (≈ 15.1 µg/mL)	0.274 µM (≈ 0.125 µg/mL)	137 µM (≈ 62.6 µg/mL)	68 µM (≈ 31.1 µg/mL)	68 µM (≈ 31.1 µg/mL)	137 µM (≈ 62.6 µg/mL)	137 µM (≈ 62.6 µg/mL)	274 µM (≈ 125 µg/mL)	O=C1N/C(=N\c2nnc(C34CC5CC(CC(C5)C3)C4)s2)S/C1=C/c1ccc(Cl)cc1		
68 µM (≈ 31.1 µg/mL)	66 µM (≈ 30.2 µg/mL)	0.088 µM (≈ 0.0402 µg/mL)	137 µM (≈ 62.6 µg/mL)	66 µM (≈ 30.2 µg/mL)	66 µM (≈ 30.2 µg/mL)	137 µM (≈ 62.6 µg/mL)	137 µM (≈ 62.6 µg/mL)	66 µM (≈ 30.2 µg/mL)	0.066 µM (≈ 0.0302 µg/mL)	137 µM (≈ 62.6 µg/mL)	68 µM (≈ 31.1 µg/mL)	68 µM (≈ 31.1 µg/mL)	137 µM (≈ 62.6 µg/mL)	68 µM (≈ 31.1 µg/mL)	274 µM (≈ 125 µg/mL)	O=C1N/C(=N\c2nnc(C34CC5CC(CC(C5)C3)C4)s2)S/C1=C/c1cccc(Cl)c1		
31.2 µM (≈ 15.6 µg/mL)	250 µM (≈ 125 µg/mL)	0.06 µM (≈ 0.0301 µg/mL)	62.5 µM (≈ 31.3 µg/mL)	14 µM (≈ 7.02 µg/mL)	14 µM (≈ 7.02 µg/mL)	250 µM (≈ 125 µg/mL)	60 µM (≈ 30.1 µg/mL)	60 µM (≈ 30.1 µg/mL)	0.08 µM (≈ 0.0401 µg/mL)	125 µM (≈ 62.7 µg/mL)	62.5 µM (≈ 31.3 µg/mL)	15.6 µM (≈ 7.82 µg/mL)	125 µM (≈ 62.7 µg/mL)	62.5 µM (≈ 31.3 µg/mL)	200 µM (≈ 100 µg/mL)	O=C1N/C(=N\c2nnc(C34CC5CC(CC(C5)C3)C4)s2)S/C1=C/c1ccc(Br)cc1		

Structure (SMILES)	MIC [1]	MIC [2]	MIC [4]	MIC [5]	MIC [7]	MIC [9]	MIC [11]	MIC [12]	MIC [13]	MIC [14]	MIC [17]	MIC [18]	MIC [19]	MIC [20]	MIC [21]	MIC [22]	MIC [16]	further results
O=C1N/C(=N\c2nnc(C34CC5CC(CC(C5)C3)C4)s2)S/C1=C/c1cccc([N+](=O)[O-])c1	53.5 µM (≈ 25 µg/mL)	41.8 µM (≈ 19.5 µg/mL)	0.0418 µM (≈ 0.0195 µg/mL)	214 µM (≈ 100 µg/mL)	21.4 µM (≈ 10 µg/mL)	21.4 µM (≈ 10 µg/mL)	17 µM (≈ 7.95 µg/mL)	41.8 µM (≈ 19.5 µg/mL)	21.4 µM (≈ 10 µg/mL)	0.0418 µM (≈ 0.0195 µg/mL)	107 µM (≈ 50 µg/mL)	107 µM (≈ 50 µg/mL)	107 µM (≈ 50 µg/mL)	107 µM (≈ 50 µg/mL)	214 µM (≈ 100 µg/mL)		0.107 µM (≈ 0.05 µg/mL)	MIC [3]: 53.5 µM (≈ 25 µg/mL); MIC [6]: 0.0535 µM (≈ 0.025 µg/mL); MIC [8]: 0.107 µM (≈ 0.05 µg/mL); Ratio [10]: 29; Ratio [15]: 20
c1ccc(-c2ccc(C(c3ccccc3)n3ccnc3)cc2)cc1 (centres undefined) [BIFONAZOLE]	640 µM (≈ 199 µg/mL)			480 µM (≈ 149 µg/mL)							640 µM (≈ 199 µg/mL)	480 µM (≈ 149 µg/mL)	480 µM (≈ 149 µg/mL)	480 µM (≈ 149 µg/mL)	480 µM (≈ 149 µg/mL)	322 µM (≈ 99.9 µg/mL)	0.322 µM (≈ 0.0999 µg/mL)	
CC(=O)N1CCN(c2ccc(OCC3COC(Cn4ccnc4)(c4ccc(Cl)cc4Cl)O3)cc2)CC1 (centres undefined) [KETOCONAZOLE]	4750 µM (≈ 2520 µg/mL)			380 µM (≈ 202 µg/mL)							380 µM (≈ 202 µg/mL)	2850 µM (≈ 1510 µg/mL)	380 µM (≈ 202 µg/mL)	380 µM (≈ 202 µg/mL)	3800 µM (≈ 2020 µg/mL)	376 µM (≈ 200 µg/mL)	0.376 µM (≈ 0.2 µg/mL)	
